In test [1] the target is T1, Galectin-3 (Homo sapiens, UniProt P17931). The test can be described thus: Binding affinity to human galectin 3 by surface plasma resonance analysis. The method, boiled down:
(§1)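 Recombinant human Gal-3 amine-coupled to a CM5 chip (about 1000 RU) with an ethanolamine reference channel. Analytes were serially diluted in 0.01 M HEPES pH 7.4, 0.15 M NaCl and 0.005% P20, then run at 25 °C and 30 μL/min with 120 s association and 300 s dissociation, followed by 3 M MgCl2 regeneration. EC50 was taken from the fitted binding curve.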

The target of test [2] is T1, Galectin-3. The test can be described thus: Inhibition of human galectin 3 binding to human A549 cells incubated for 1 hr. The class given is cell-based. The essentials: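 A549 cells were grown in plates, fixed, and blocked overnight at 4 °C with 3% BSA in PBS. Biotinylated Gal-3 (5 μg/ml), premixed with compound at 3–300 μM, was then added for 1 h at 4 °C. Bound Gal-3 was detected with streptavidin-HRP and TMB, stopped with 1 M HCl, and read at OD450. Percent inhibition came from a Gal-3 standard curve, and EC50 from a five-parameter asymmetric fit.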

Test [3] has as its target T1, Galectin-3. The experiment in a line: Binding affinity to human galectin 3 assessed as relative affinity by surface plasma resonance analysis. The method, boiled down:
as §1

In test [4] the target is T1, Galectin-3. The experiment in a line: Binding affinity to human galectin 3 assessed as relative affinity per sugar unit on cyclodextrin by surface plasma resonance analysis. The method, boiled down:
as §1

T1 sequence (P17931 whole entry): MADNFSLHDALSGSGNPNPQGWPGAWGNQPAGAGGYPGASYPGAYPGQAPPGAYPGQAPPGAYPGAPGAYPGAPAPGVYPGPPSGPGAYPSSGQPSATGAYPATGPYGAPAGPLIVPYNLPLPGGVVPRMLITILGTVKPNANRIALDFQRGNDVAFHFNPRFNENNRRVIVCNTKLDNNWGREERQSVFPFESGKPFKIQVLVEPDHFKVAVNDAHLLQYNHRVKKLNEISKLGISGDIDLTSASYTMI

A word on the EC50: it is the concentration at which the effect is half-maximal. For `CC(=O)N[C@H]1[C@@H](OCCOCCOCCn2cc(CCC(=O)NC[C@H]3O[C@@H]4O[C@H]5[C@H](O)[C@@H](O)[C@@H](O[C@H]6[C@H](O)[C@@H](O)[C@@H](O[C@H]7[C@H](O)[C@@H](O)[C@@H](O[C@H]8[C@H](O)[C@@H](O)[C@@H](O[C@H]9[C@H](O)[C@@H](O)[C@@H](O[C@H]%10[C@H](O)[C@@H](O)[C@@H](O[C@H]3[C@H](O)[C@H]4O)O[C@@H]%10CNC(=O)CCc3cn(CCOCCOCCO[C@H]4O[C@H](CO)[C@H](O)[C@H](O[C@@H]%10O[C@H](CO)[C@H](O)[C@H](O)[C@H]%10O)[C@H]4NC(C)=O)nn3)O[C@@H]9CNC(=O)CCc3cn(CCOCCOCCO[C@H]4O[C@H](CO)[C@H](O)[C@H](O[C@@H]9O[C@H](CO)[C@H](O)[C@H](O)[C@H]9O)[C@H]4NC(C)=O)nn3)O[C@@H]8CNC(=O)CCc3cn(CCOCCOCCO[C@H]4O[C@H](CO)[C@H](O)[C@H](O[C@@H]8O[C@H](CO)[C@H](O)[C@H](O)[C@H]8O)[C@H]4NC(C)=O)nn3)O[C@@H]7CNC(=O)CCc3cn(CCOCCOCCO[C@H]4O[C@H](CO)[C@H](O)[C@H](O[C@@H]7O[C@H](CO)[C@H](O)[C@H](O)[C@H]7O)[C@H]4NC(C)=O)nn3)O[C@@H]6CNC(=O)CCc3cn(CCOCCOCCO[C@H]4O[C@H](CO)[C@H](O)[C@H](O[C@@H]6O[C@H](CO)[C@H](O)[C@H](O)[C@H]6O)[C@H]4NC(C)=O)nn3)O[C@@H]5CNC(=O)CCc3cn(CCOCCOCCO[C@H]4O[C@H](CO)[C@H](O)[C@H](O[C@@H]5O[C@H](CO)[C@H](O)[C@H](O)[C@H]5O)[C@H]4NC(C)=O)nn3)nn2)O[C@H](CO)[C@H](O)[C@@H]1OC1O[C@H](CO)[C@H](O)[C@H](O)[C@H]1O` (stereo not given in full), the concentration giving a half-maximal response (EC50) at Galectin-3 [1] worked out at 3.16 µM; on Galectin-3 [2], 10.5 µM. Moreover, the relative binding affinity (RBA) on Galectin-3 [3] amounted to 464; on Galectin-3 [4], 66.4.

As for `CC(=O)N[C@H]1[C@@H](OCCOCCOCCn2cc(CCC(=O)NC[C@H]3O[C@@H]4O[C@H]5[C@H](O)[C@@H](O)[C@@H](O[C@H]6[C@H](O)[C@@H](O)[C@@H](O[C@H]7[C@H](O)[C@@H](O)[C@@H](O[C@H]8[C@H](O)[C@@H](O)[C@@H](O[C@H]9[C@H](O)[C@@H](O)[C@@H](O[C@H]%10[C@H](O)[C@@H](O)[C@@H](O[C@H]3[C@H](O)[C@H]4O)O[C@@H]%10CNC(=O)CCc3cn(CCOCCOCCO[C@H]4O[C@H](CO)[C@H](O)[C@H](O)[C@H]4NC(C)=O)nn3)O[C@@H]9CNC(=O)CCc3cn(CCOCCOCCO[C@H]4O[C@H](CO)[C@H](O)[C@H](O)[C@H]4NC(C)=O)nn3)O[C@@H]8CNC(=O)CCc3cn(CCOCCOCCO[C@H]4O[C@H](CO)[C@H](O)[C@H](O)[C@H]4NC(C)=O)nn3)O[C@@H]7CNC(=O)CCc3cn(CCOCCOCCO[C@H]4O[C@H](CO)[C@H](O)[C@H](O)[C@H]4NC(C)=O)nn3)O[C@@H]6CNC(=O)CCc3cn(CCOCCOCCO[C@H]4O[C@H](CO)[C@H](O)[C@H](O)[C@H]4NC(C)=O)nn3)O[C@@H]5CNC(=O)CCc3cn(CCOCCOCCO[C@H]4O[C@H](CO)[C@H](O)[C@H](O)[C@H]4NC(C)=O)nn3)nn2)O[C@H](CO)[C@H](O)[C@@H]1O`, the EC50 at Galectin-3 [1] was found to be 1.37 µM; on Galectin-3 [2], 1.5 µM. Besides, the relative binding affinity (RBA) came out at 1070 at Galectin-3 [3] and 153 at Galectin-3 [4].

In the case of `CC(=O)N[C@H]1[C@@H](OCCOCCOCCN=[N+]=[N-])O[C@H](CO)[C@H](O)[C@@H]1O[C@@H]1O[C@H](CO)[C@H](O)[C@H](O)[C@H]1O`, on Galectin-3 [3], the relative binding affinity (RBA) is below 1.47.

Consider `CC(=O)N[C@H]1[C@@H](OCCOCCOCCN=[N+]=[N-])O[C@H](CO)[C@H](O)[C@@H]1O`, for which, at Galectin-3 [3], the relative binding affinity (RBA) was below 1.47.

Regarding `O=C(CCc1cn(CCOCCOCCO[C@@H]2O[C@H](CO)[C@@H](O[C@@H]3O[C@H](CO)[C@H](O)[C@H](O)[C@H]3O)[C@H](O)[C@H]2O)nn1)NC[C@H]1O[C@@H]2O[C@H]3[C@H](O)[C@@H](O)[C@@H](O[C@H]4[C@H](O)[C@@H](O)[C@@H](O[C@H]5[C@H](O)[C@@H](O)[C@@H](O[C@H]6[C@H](O)[C@@H](O)[C@@H](O[C@H]7[C@H](O)[C@@H](O)[C@@H](O[C@H]8[C@H](O)[C@@H](O)[C@@H](O[C@H]1[C@H](O)[C@H]2O)O[C@@H]8CNC(=O)CCc1cn(CCOCCOCCO[C@@H]2O[C@H](CO)[C@@H](O[C@@H]8O[C@H](CO)[C@H](O)[C@H](O)[C@H]8O)[C@H](O)[C@H]2O)nn1)O[C@@H]7CNC(=O)CCc1cn(CCOCCOCCO[C@@H]2O[C@H](CO)[C@@H](O[C@@H]7O[C@H](CO)[C@H](O)[C@H](O)[C@H]7O)[C@H](O)[C@H]2O)nn1)O[C@@H]6CNC(=O)CCc1cn(CCOCCOCCO[C@@H]2O[C@H](CO)[C@@H](O[C@@H]6O[C@H](CO)[C@H](O)[C@H](O)[C@H]6O)[C@H](O)[C@H]2O)nn1)O[C@@H]5CNC(=O)CCc1cn(CCOCCOCCO[C@@H]2O[C@H](CO)[C@@H](O[C@@H]5O[C@H](CO)[C@H](O)[C@H](O)[C@H]5O)[C@H](O)[C@H]2O)nn1)O[C@@H]4CNC(=O)CCc1cn(CCOCCOCCO[C@@H]2O[C@H](CO)[C@@H](O[C@@H]4O[C@H](CO)[C@H](O)[C@H](O)[C@H]4O)[C@H](O)[C@H]2O)nn1)O[C@@H]3CNC(=O)CCc1cn(CCOCCOCCO[C@@H]2O[C@H](CO)[C@@H](O[C@@H]3O[C@H](CO)[C@H](O)[C@H](O)[C@H]3O)[C@H](O)[C@H]2O)nn1`, the EC50 worked out at 25.3 µM on Galectin-3 [1] and 23.5 µM on Galectin-3 [2]. Further, the relative binding affinity (RBA) came out at 58.1 on Galectin-3 [3] and 8.29 at Galectin-3 [4].

With `[N-]=[N+]=NCCOCCOCCO[C@@H]1O[C@H](CO)[C@@H](O[C@@H]2O[C@H](CO)[C@H](O)[C@H](O)[C@H]2O)[C@H](O)[C@H]1O`, the relative binding affinity (RBA) at Galectin-3 [3] was below 1.47.
